Results on one molecule are retold here after ChEMBL document CHEMBL3102735, “Enhancing the pharmacodynamic profile of a class of selective COX-2 inhibiting nitric oxide donors” (Bioorg Med Chem, 2014).

The target of data set [1] is T1, Prostaglandin G/H synthase 2 (Mus musculus) (UniProt Q05769).
T1 sequence (whole entry): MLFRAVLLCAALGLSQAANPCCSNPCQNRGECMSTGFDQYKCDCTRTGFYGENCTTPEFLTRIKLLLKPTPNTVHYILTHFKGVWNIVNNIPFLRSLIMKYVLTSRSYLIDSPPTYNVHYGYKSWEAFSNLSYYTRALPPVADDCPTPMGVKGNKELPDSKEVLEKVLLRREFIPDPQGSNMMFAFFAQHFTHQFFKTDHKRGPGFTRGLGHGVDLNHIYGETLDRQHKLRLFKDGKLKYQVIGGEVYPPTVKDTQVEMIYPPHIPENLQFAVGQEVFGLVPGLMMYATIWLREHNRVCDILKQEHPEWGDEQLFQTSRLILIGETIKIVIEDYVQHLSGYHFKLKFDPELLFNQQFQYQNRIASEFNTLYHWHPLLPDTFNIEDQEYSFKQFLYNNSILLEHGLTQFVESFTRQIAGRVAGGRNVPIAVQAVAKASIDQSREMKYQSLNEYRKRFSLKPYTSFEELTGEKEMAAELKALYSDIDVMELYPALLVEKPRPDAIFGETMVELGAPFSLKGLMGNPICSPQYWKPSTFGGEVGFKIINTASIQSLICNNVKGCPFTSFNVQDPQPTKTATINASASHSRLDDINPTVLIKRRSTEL
The experiment in a line: Inhibition of LPS-induced COX-2 in mouse J774 cells using arachidonic acid as substrate assessed as inhibition of prostaglandin E2 production at 10 uM preincubated for 15 mins followed by substrate addition measured after 30 mins by RIA. Format: cell-based.

The subject of data set [2] is Mus musculus. The experiment in a line: Antihyperalgesic activity in Swiss albino mouse assessed as reduction in carrageenan-induced inflammation at 40 mg/kg, po after 60 mins relative to control. Format: functional. Also on record: scale not given: the % may be the effect or the level left.
Data set [3] relates to Mus musculus. Put plainly: Antihyperalgesic activity in Swiss albino mouse assessed as reduction in carrageenan-induced inflammation at 20 mg/kg, po after 90 mins relative to control. Also on record: scale not given: the % may be the effect or the level left. In kind it is functional.
The target of data set [4] is T2, Prostaglandin G/H synthase 2 (Mus musculus, UniProt Q05769).
T2 sequence (Q05769 whole entry): T1 sequence (whole entry)
The experiment in a line: Inhibition of LPS-induced COX-2 in mouse J774 cells using arachidonic acid as substrate assessed as inhibition of prostaglandin E2 production preincubated for 15 mins followed by substrate addition measured after 30 mins by RIA. Format: cell-based.

Data set [5] relates to Thoracic aorta. The experiment in a line: Ex vivo vasorelaxant activity in Wistar rat endothelium thoracic aortic ring assessed as reduction of KCl-induced contraction in presence of guanylate cyclase inhibitor ODQ. In kind it is functional. Put shortly:
(§1)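 Endothelium-denuded thoracic aortic rings from male Wistar rats (250–350 g) in oxygenated Tyrode-type buffer at 37 °C, isometric tension recording. Rings precontracted with 30 mM KCl, then 3-fold increasing compound concentrations (1 nM–10 µM) added, also with 1 µM ODQ preincubated. Emax as % of KCl tone; pIC50; mean ± SE of 6–10 experiments.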

Data set [6] deals with Mus musculus. Put plainly: Analgesic activity in Swiss albino mouse assessed as reduction of acetic acid-induced writhing at 20 mg/kg, po measured every 10 mins after 5 mins of administration relative to control. In kind it is functional. Further details: scale not given: the % may be the effect or the level left. A digest of the protocol: (§2)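 Male Swiss albino mice (23–25 g), compound given orally in CMC vehicle; writhing induced by 0.6% acetic acid (10 mL/kg) ip. Stretching movements counted for 10 min, starting 5 min after administration; percent reduction versus CMC-treated animals.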

For data set [7], the system named is Mus musculus. The experiment in a line: Antihyperalgesic activity in Swiss albino mouse assessed as reduction in carrageenan-induced inflammation at 40 mg/kg, po after 90 mins relative to control. Format: functional. Further details: scale not given: the % may be the effect or the level left.
The nature of data set [8]: Solubility of the compound in phosphate buffer saline at pH 7.4 after 90 mins by HPLC analysis. Format: physicochemical. Put shortly: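 DMSO stock (20 mM) diluted 2 µL into 198 µL PBS 0.01 M pH 7.4 or pepsin-free SGF 0.05 M pH 1.5, duplicate wells, shaken 90 min at 300 rpm. Filtrates analysed by HPLC with photodiode-array detection against seven-point standards (1–200 µM).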

The subject of data set [9] is Mus musculus. Put plainly: Analgesic activity in Swiss albino mouse assessed as reduction of acetic acid-induced writhing at 40 mg/kg, po measured every 10 mins after 5 mins of administration relative to control. Format: functional. Further details: scale not given: the % may be the effect or the level left. A digest of the protocol: as §2
For data set [10], the system named is Mus musculus. The experiment in a line: Antihyperalgesic activity in Swiss albino mouse assessed as reduction in carrageenan-induced inflammation at 40 mg/kg, po after 30 mins relative to control. In kind it is functional. Further details: scale not given: the % may be the effect or the level left.
For data set [11], the system named is Thoracic aorta. Put plainly: Ex vivo vasorelaxant activity in Wistar rat endothelium thoracic aortic ring assessed as reduction of KCl-induced contraction. Format: functional, tissue-based. Put shortly: as §1
In data set [12] the test system is Liver. The experiment in a line: Induction of nitric oxide production in Wistar rat liver homogenate assessed as nitrate level at 1 mM. The conditions noted are these: TDE = time-dependent effect. Format: functional, tissue-based.
In data set [13] the target is T3, Prostaglandin G/H synthase 2 (Homo sapiens, UniProt P35354).
T3 sequence (P35354 whole entry): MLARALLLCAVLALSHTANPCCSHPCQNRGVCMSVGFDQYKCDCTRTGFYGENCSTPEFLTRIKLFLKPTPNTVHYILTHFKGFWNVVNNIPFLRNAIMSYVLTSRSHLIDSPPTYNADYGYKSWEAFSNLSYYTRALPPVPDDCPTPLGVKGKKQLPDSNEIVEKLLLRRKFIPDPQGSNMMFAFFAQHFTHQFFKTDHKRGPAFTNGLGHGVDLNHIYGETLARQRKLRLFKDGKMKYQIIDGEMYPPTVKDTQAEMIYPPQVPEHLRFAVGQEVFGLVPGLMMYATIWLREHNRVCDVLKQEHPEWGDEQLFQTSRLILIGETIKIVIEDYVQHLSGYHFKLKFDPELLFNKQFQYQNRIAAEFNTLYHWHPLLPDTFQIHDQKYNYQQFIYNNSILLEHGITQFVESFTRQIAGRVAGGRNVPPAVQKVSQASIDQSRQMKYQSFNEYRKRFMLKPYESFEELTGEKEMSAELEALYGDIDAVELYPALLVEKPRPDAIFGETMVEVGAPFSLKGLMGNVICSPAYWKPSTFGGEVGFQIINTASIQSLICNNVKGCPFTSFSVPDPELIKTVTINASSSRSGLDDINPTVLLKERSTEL
Also on record: species or system Blood.

The subject of data set [14] is Rattus norvegicus. Put plainly: Drug metabolism in Wistar rat plasma assessed as 2-(1-(4-fluorophenyl)-2-methyl-5-(4-(methylsulfonyl)phenyl)-1H-pyrrol-3-yl)-N-(2-hydroxyethyl)acetamide metabolite at 10 mg/kg, po up to 6 hrs by LC-MS/MS analysis. In kind it is ADME, organism-based. Further details: dose 10 mg/kg, route oral. The conditions noted are these: in vivo. A digest of the protocol:
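Male Han Wistar rats, three per route, single 10 mg/kg/5 mL dose iv or po in 5% DMSO, 5% Cremophor EL, 0.1% Tween 80 in 150 mM phosphate buffer pH 7. Jugular-vein blood sampled, plasma methanol-precipitated, parent and hydroxy metabolite quantified by LC–MS/MS in positive ESI MRM mode (LLOQ 1–15 ng/mL).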

The nature of data set [15]: Stability of the compound in phosphate buffer saline assessed as compound remaining at pH 7.4 after 60 mins by LC-MS/MS analysis. In kind it is physicochemical. The conditions noted are these: read-out: Stability. Put shortly:
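1 mM DMSO stock added to 0.01 M PBS (pH 7.4) or 0.05 M simulated gastric fluid without pepsin (pH 1.5 with HCl); incubated in hybridisation oven; aliquots at 0, 30, 60, 120 min quenched with ice-cold acetonitrile containing internal standard; parent remaining (%) measured.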

Data set [16] concerns Liver. The experiment in a line: Induction of nitric oxide production in Wistar rat liver homogenate assessed as nitrate level at 1 mM after 1 to 150 mins. Format: functional, tissue-based.

pIC50: −log10 of the molar value. Calls of active or inactive are those of the source. The calls are words filed in the database; no cut-off is given here.

As for `Cc1c(CC(=O)NCCO[N+](=O)[O-])cc(-c2ccc(S(C)(=O)=O)cc2)n1-c1ccc(F)cc1`, the inhibition in data set [1] is 100%. In addition, the Activity is 60% in [2]; 20% in data set [3]; 77% in [6]; 29% in data set [7]; 75% in data set [9]; 32% in [10]. For the same molecule, the Activity entry in data set [12] is “tde”; in data set [16], 38.3 µM. The pIC50 in [4] is 6.60; in [11] it was 5.31; in [13], 5.77. For the same molecule, the result in [5] was inactive. Moreover, the solubility at 1.5 h in data set [8] is greater than 200 µM. Moreover, the Drug metabolism result in data set [14] was “Active”. The remaining at 1 h in data set [15] came to 100%.

As usually defined, the inhibition is how much of the control response was suppressed. A word on the pIC50: it is the IC50 on a negative log10 scale, so that one unit is a factor of ten. What is called solubility is the dissolved amount per volume that the medium holds.
